Assay outcomes (PubChem BioAssay)
D1 mod = allosteric modulators of human D1 dopamine receptor | B-score at 10 µM | P21728 | actives 5.9% (n = 58,000) | HEK293 D1, CRE-luciferase, dopamine EC30 potentiation; actives deviate in either direction | AID 641;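 active means luminescence count or its row- and column-corrected plate score outside the 99.7% band of the plate's sample wells, on either side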
M1 agonist = M1 muscarinic receptor agonism; B-score at 10 µM; CHO-M1 cells, Fluo-4 calcium fluorescence, agonist mode; stronger effect = higher value; actives 3% (n = 64,000);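 active means fluorescence rise, raw or as B-score row- and column-corrected plate score, outside the 99.7% band of its plate's samples, either direction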
S1P1 ag-PAM = agonists and agonism potentiators of human S1P1 receptor; activation, % at 9.5 µM; S1P1 CRE-bla cells, forskolin, beta-lactamase FRET, potentiator mode; S1P1 agonist co-added at EC20, 2 nM; 100% = saturating reference agonist, 0% = basal; actives 0.57% (n = 56,000); P21453;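 active means activation above a cutoff set at the mean activation of all tested compounds plus 3 SD, cut at about 54% in these data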;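 further: forskolin at 4 µM as EC80 and the EC20 agonist is SEW2871; 100% = SEW2871 at its EC100 plus forskolin at EC80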
M1 antagonist = M1 muscarinic receptor (rat) antagonism; B-score at 10 µM; AID 628; P08482; CHO-M1 cells, Fluo-4 calcium, ACh EC80 antagonist mode; stronger effect = lower value; actives 3.4% (n = 64,000);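 active means calcium fluorescence response, raw or row-and-column corrected B-score, differing from the plate sample mean either way at a set confidence level, mostly lower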
S1P3 agonist = activates the human S1P3 receptor | S1P3 NFAT-BLA reporter cells, agonism, FRET ratio; relative to 1 µM S1P, basal subtracted | activation, % at 4.5 µM | actives 0.1% (n = 60,000);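 active means activation above the screen-wide mean plus 3 SD, cut at about 4.5% in these data, passing the limit was not always enough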
Target sequence (Q99500 whole entry, looked up): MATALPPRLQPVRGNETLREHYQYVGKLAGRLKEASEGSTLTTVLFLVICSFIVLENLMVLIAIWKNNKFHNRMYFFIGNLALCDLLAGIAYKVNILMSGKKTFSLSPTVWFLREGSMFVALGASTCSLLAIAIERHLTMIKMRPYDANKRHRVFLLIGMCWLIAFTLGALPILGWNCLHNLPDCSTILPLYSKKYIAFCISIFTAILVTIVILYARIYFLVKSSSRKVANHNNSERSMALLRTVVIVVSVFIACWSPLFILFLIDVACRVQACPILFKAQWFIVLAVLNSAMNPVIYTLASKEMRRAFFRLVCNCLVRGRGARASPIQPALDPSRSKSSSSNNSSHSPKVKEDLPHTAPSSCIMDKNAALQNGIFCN
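Material: Human S1P3 NFAT-BLA reporter CHO cells | Incubation: Overnight plating, 4 h compound 37 °C, 2 h substrate RT | Signal: FRET β-lactamase substrate fluorescence, excitation 405 nm, 460/535 nm emission ratio, background-subtracted | Compound: 4.5 µM final, single dose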
M1 antag conf = confirmation of rat M1 muscarinic receptor antagonists | shares compounds with M1 antagonist | CHO-M1 cells, Fluo-4 calcium, ACh EC80 antagonism; stronger effect = lower value | calcium response (max-min fluorescence) at 10 µM | actives 43% (n = 1,700) | AID 677;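 active means calcium response below the same-plate mean of wells given acetylcholine alone at its 80%-effect dose, minus 3 SD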;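 further: raw fluorescence intensity difference in arbitrary instrument units and not normalized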
mGluR4 antag = mGluR4 (human) activity, M1 antagonist secondary assay. shares compounds with M1 antagonist. CHO-mGluR4 calcium flux, Fluo-4 fluorescence, glutamate EC80; stronger effect = lower value. fluorescence response (max-min) at 10 µM. actives 0.9% (n = 1,700);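 active means fluorescence response below the plate's average for near-maximal glutamate wells, less 3 SD of those wells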;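 further: raw unnormalized fluorescence span taken in the window right after glutamate addition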
Numbers without * were called inactive; . = no result shown. Shown are actives, neighbours in structure and some others; about 11% of the full set was active somewhere.

SMILES	D1 mod	M1 agonist	S1P1 ag-PAM	M1 antagonist	S1P3 agonist	M1 antag conf	mGluR4 antag
O=C(C1CCCCC1)N(CCN1CCCC1)c1nc2ccccc2s1	-1.62	-0.55	-7.2	-2.34*	0.5	718	207
CCN(CCCNS(=O)(=O)c1ccc2c(c1)CCN2C(C)=O)c1cccc(C)c1	-0.247	-0.124	26.4	-1.98	-0.2	.	.
CS(=O)(=O)N(CCc1ccccc1)CC(=O)NCc1ccco1	0.202	0.369	3.0	-0.36	-0.6	.	.
Cn1cc(C(=O)NCCN2CCN(c3ccccc3F)CC2)c2c3ccccc3n(C)c2c1=O	-2.05	-0.164	-14.0	-4.33*	-1.8	453	161
O=C(Nc1ccc(S(=O)(=O)N2CCCc3ccccc32)cc1)C1CCCO1 (centres undefined)	0.308	0.358	6.7	-9.71*	-1.3	29*	208
COc1cccc(OCC(O)CN2C(C)CCCC2C)c1 (centres undefined)	0.579	0.182	-19.0	-0.309	-0.8	.	.
Cc1cc(C(=O)OCC(=O)Nc2cc(C)on2)c2ccccc2n1	0.747	-0.611	-15.3	-6.06*	-0.7	656	228
CN(C)C(CNC(=O)c1cccc(S(=O)(=O)N2CC3(C)CC2CC(C)(C)C3)c1)c1ccco1 (centres undefined)	0.0429	0.0504	0.7	-3.29*	-0.9	517*	159
Cc1cc2ncn(C(=O)c3c(-c4ccccc4Cl)noc3C)c2cc1C	0.692	-1.32	11.3	-5.53*	0.3	264*	213
Cc1cc(C)n(C(=O)CSc2nnc(SCC(=O)n3nc(C)cc3C)s2)n1	-0.377	-0.188	4.7	-0.248	-1.1	.	.
CCCCOC(=O)c1ccc(NC(=O)C2CCCO2)cc1 (centres undefined)	0.147	0.0961	17.5	0.0329	-1.4	.	.
O=C(O)c1cc(S(=O)(=O)NCC2CCCO2)ccc1Cl (centres undefined)	0.138	0.835	17.9	-0.306	-0.7	.	.
CCn1nnc(-c2ccccc2NC(=O)C(F)(F)F)n1	0.77	-0.623	-10.1	-0.0415	-0.9	.	.
CN1CCN(c2ccccc2NC(=O)c2ccc(OCc3ccccc3)cc2)CC1	-4.63*	4.19	-2.9	-2.15*	-0.9	403*	277
Cc1nc(N2CCN(C(=O)c3ccco3)CC2)c2c3c(sc2n1)CCC3	-0.571	2.41	.	-3.14*	.	493	217
O=C(CSc1nnc(-c2cccs2)n1-c1ccccc1)N1CCc2ccccc21	-0.175	0.147	3.5	-3.01*	-0.8	457	205
Cc1ccc(Cl)cc1N1CCN(C(=O)c2ccc(NS(=O)(=O)c3c(C)noc3C)cc2)CC1	-0.581	0.672	-56.0	-0.532	-0.3	.	.
Cn1c(C(=O)N2CCCC(C(=O)NCCc3ccccc3)C2)cc2sccc21 (centres undefined)	-0.481	-1.12	-9.0	-6.11*	-0.6	328*	248
O=c1c(CN2CCN(Cc3ccccc3)CC2)coc2ccc(Cl)cc12	-0.666	-0.831	-13.2	-4.22*	-1.6	365*	194
O=C(NCc1ccc2c(c1)OCO2)c1nnc(Cc2ccc(Cl)cc2)o1	-0.26	-0.879	8.0	-0.074	-0.7	.	.
C=CCOc1c(Cl)cc(/C=N/O)cc1OC	2.09	0.596	-11.8	0.142	-1.7	.	.
Cc1ccc(NC(=O)C2CC=CCC2C(=O)N2CCCCC2)cc1 (centres undefined)	0.348	0.697	-0.2	-0.161	1.1	.	.
CCCN1Cc2cccc(C(=O)Nc3ccc(CN4CCCC4)cc3)c2C1=O	3.33	.	1.9	.	0.1	.	.
Cn1c(=O)n(CCN2CCOCC2)c(=O)c2c1nc1n2CCN1c1ccccc1	-2.09	2.1	3.7	-0.0757	-1.0	.	.
O=C(O)CCCCCN1C(=O)CSC1=S	-0.0179	0.293	4.2	-6.39*	-0.5	667	241
SMILES	D1 mod	M1 agonist	S1P1 ag-PAM	M1 antagonist	S1P3 agonist	M1 antag conf	mGluR4 antag
C=C(C)Cn1c(CCCNC(=O)CCC)nc2ccccc21	0.838	0.00177	.	-0.908	.	.	.
Cc1cc(C(c2nnnn2Cc2ccccc2)N2CCOCC2)c(C)n1-c1ccc2c(c1)OCO2 (centres undefined)	-0.0307	-0.119	0.3	0.0971	0.1	.	.
Cn1c(C(=O)NCCN2CCN(Cc3ccccc3)CC2)cc2c(=O)n(C)c3ccccc3c21	-0.541	0.0431	-32.2	-6.91*	-1.3	288*	263
O=C(O)CC(c1ccc(Cl)cc1)N1C(=O)CCC1=O (centres undefined)	-0.541	0.636	-11.8	-0.348	-0.2	.	.
CC(C)c1ccc(N2C(=O)[C@@H]3Cc4ccccc4CN3C2=O)cc1	0.486	-0.806	18.2	-1.3*	-0.7	667	257
CN1CCN(CCCNC(=O)c2cc3c(=O)n(C)c4ccccc4c3s2)CC1	-1.14	0.0502	-55.1	-2.77*	-0.1	434	196
CCCCOc1ccc(C(=O)OC2CC(C)N(C)CC2C)cc1 (centres undefined)	.	-0.025	0.0	-12.7*	-4.5	44*	241
CN1CCN(C(=O)c2cc3nc(-c4ccc(F)cc4)cc(C(F)(F)F)n3n2)CC1	-0.339	-0.791	-21.6	0.0203	-0.5	.	.
CCOC(=O)/C(C(N)=NCCO)=C(/O)c1ccccc1	0.252	-0.397	.	0.88	0.3	.	.
CC(C)=CCC/C(C)=C/CCC(C)NCCN1CCNCC1 (centres undefined)	-0.375	-0.0803	9.0	-6.57*	-1.5	390*	262
CCOC(=O)Nc1ccc2c(c1)N(C(=O)CCN(C)C)c1ccccc1S2	-0.713	-0.095	81.7	-10.3*	1.1	21.9*	251
CC(C)CCNC(=O)C(C)N(Cc1ccc(F)cc1)C(=O)c1ccc(CN2CCCCC2)o1 (centres undefined)	0.00274	-0.143	10.9	-3.25*	14.1	595	219
COc1cccc(NC(=O)CN2CCN(c3ccc(F)cc3)CC2)c1	0.607	0.49	-4.9	0.156	0.8	.	.
COc1cccc(NC(=O)CCN2CCC(C(N)=O)CC2)c1	0.0664	.	-22.8	.	-0.1	.	.
CN1CCN(CCC(=O)Nc2ccc(OCc3ccccc3)cc2)CC1	-1.94	-1.72	5.8	-1.73*	-0.8	557	258
CCOC(=O)c1ncn2c1C(=O)OC2(C)C	-0.464	.	-23.3	.	-1.4	.	.
COc1cccc(-c2nc(-c3ccccn3)no2)c1OC	.	0.173	8.1	0.213	-1.2	.	.
CCNC(=O)c1cc2c(=O)n3cccc(C)c3nc2n(Cc2ccc(C)cc2)c1=N	0.36	0.794	-41.0	-2.87*	0.3	609	198
